Changes are numbered by the printed parent chain.
What was measured:
Experiment in all cases: Whole-cell voltage clamp, Zn^2+ modulation of GAQ gating
Format in all cases: cell-based
human Hv1 E119H-H193A = target: T1, human Hv1 E119H-H193A (Homo sapiens, UniProt Q96D96, E119H/H193A)
T1 sequence (Q96D96 1-273 E119H/H193A): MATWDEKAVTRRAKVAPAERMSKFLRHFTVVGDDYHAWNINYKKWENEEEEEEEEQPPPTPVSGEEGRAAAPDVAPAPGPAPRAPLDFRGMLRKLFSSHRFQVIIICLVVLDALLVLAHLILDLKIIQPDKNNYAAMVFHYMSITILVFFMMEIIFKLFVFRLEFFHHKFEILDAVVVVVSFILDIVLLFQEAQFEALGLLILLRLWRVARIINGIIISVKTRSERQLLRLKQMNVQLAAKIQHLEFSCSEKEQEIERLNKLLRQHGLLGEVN
Method in brief: (§1)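 Whole-cell patch clamp at ~21°C. Pipette and bath (mM): ~80 TMA-MeSO3, 100 Bis-Tris, 8 HCl, pH 6.5, 310–320 mOsm. ZnCl2 was diluted into bath solution and applied by gravity superfusion, at least 2 min per change. Test step voltage was set per construct from its V0.5. G_STEP = end-of-step current/(V−V_REV). Effect = 1 − G_Zn/G_control, fitted to the Hill equation. IC50 and nH are means ± SEM from separate cells. ΔpIC50 was tested by unpaired t test, P<0.05.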

[1] = target: T2, human Hv1 E119H-H140A-D185H-H193A (Homo sapiens, UniProt Q96D96, D185H/E119H/H140A/H193A)
T2 sequence (Q96D96 1-273 E119H/H140A/D185H/H193A): T1 sequence (Q96D96 1-273 E119H/H193A) with H140A, D185H
Method in brief: as §1

[2] = target: T3, human Hv1 E196H (E^4.38H) (Homo sapiens, UniProt Q96D96, E196H)
T3 sequence (Q96D96 1-273 E196H): T1 sequence (Q96D96 1-273 E119H/H193A) with H119E, A193H, E196H
Method in brief: as §1

[3] = target: T4, human Hv1 H193A (H^3.71A) (Homo sapiens, UniProt Q96D96, H193A)
T4 sequence (Q96D96 1-273 H193A): T1 sequence (Q96D96 1-273 E119H/H193A) with H119E
Method in brief: as §1

human Hv1 H140A-D185H = target: T5, human Hv1 H140A-D185H (Homo sapiens, UniProt Q96D96, D185H/H140A)
T5 sequence (Q96D96 1-273 H140A/D185H): T1 sequence (Q96D96 1-273 E119H/H193A) with H119E, H140A, D185H, A193H
Method in brief: as §1

human Hv1 D112H = target: T6, human Hv1 D112H (Homo sapiens, UniProt Q96D96, D112H)
T6 sequence (Q96D96 1-273 D112H): T1 sequence (Q96D96 1-273 E119H/H193A) with D112H, H119E, A193H
Method in brief: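 Zn2+ effect was read from tail current, not end-of-step current. Whole-cell recording at ~21°C with pH 6.5 pipette and bath solutions (mM: ~80 TMA-MeSO3, 100 Bis-Tris, 8 HCl). ZnCl2 was diluted in bath solution and gravity-superfused, at least 2 min per change. Concentration–response was fitted to the Hill equation, with IC50 values from separate cells. ΔpIC50 was compared by unpaired Student's t test, P<0.05.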

[4] = VSTEP 100 mV, calculated as log (IC50)
[5] = VSTEP 120 mV, calculated as log (IC50)

[Cl-].[Cl-].[Zn+2] [Zn^2+, ZnCl2]
Mean ΔpIC50 = (pIC50_1 - pIC50_2) (human Hv1 E119H-H193A; E119H-H193A vs H193A): 1.38
nH, fit of the mean data to a Hill function (human Hv1 E119H-H193A; Fig. 4A): 0.7
Hill value (human Hv1 E119H-H193A; VSTEP 100 mV): 0.86
pIC50 (human Hv1 E119H-H193A; [4]): 5.45
IC50 (human Hv1 E119H-H193A; read-out: IC50, fit of the mean data to a Hill function, Fig. 4A): 4.2 µM
Mean ΔpIC50 = (pIC50_1 - pIC50_2) ([1]; E119H-H140A-D185H-H193A vs E119H-H140A-H193A): −0.25
Mean ΔpIC50 = (pIC50_1 - pIC50_2) ([1]; E119H-H140A-D185H-H193A vs H140A-D185H-H193A): 1.75
Hill value ([1]; VSTEP 120 mV): 0.72
pIC50 [1, 5]: −4.90
Mean ΔpIC50 = (pIC50_1 - pIC50_2) ([2]; E196H vs WT): −0.43
Hill value ([2]; VSTEP 100 mV): 0.63
pIC50 [2, 4]: −4.63
nH, fit of the mean data to a Hill function ([3]; Fig. 2C): 1.0
Mean ΔpIC50 = (pIC50_1 - pIC50_2) ([3]; H193A vs WT): −1.37
Hill value ([3]; VSTEP 100 mV): 1.04
pIC50 [3, 4]: −4.06
IC50 ([3]; read-out: IC50, fit of the mean data to a Hill function, Fig. 2C): 82.2 µM
nH, fit of the mean data to a Hill function (human Hv1 H140A-D185H; Fig. 4D): 0.6
Mean ΔpIC50 = (pIC50_1 - pIC50_2) (human Hv1 H140A-D185H; H140A-D185H vs D185H): −0.42
Mean ΔpIC50 = (pIC50_1 - pIC50_2) (human Hv1 H140A-D185H; H140A-D185H vs H140A): 0.54
Hill value (human Hv1 H140A-D185H; VSTEP 120 mV): 0.81
pIC50 (human Hv1 H140A-D185H; [5]): −4.96
IC50 (human Hv1 H140A-D185H; read-out: IC50, fit of the mean data to a Hill function, Fig. 4D): 18 µM
Mean ΔpIC50 = (pIC50_1 - pIC50_2) (human Hv1 D112H; D112H vs WT): −2.1
Hill value (human Hv1 D112H; VSTEP 130 mV, determined from tail current): 0.56
pIC50 (human Hv1 D112H; VSTEP 130 mV, determined from tail current, calculated as log (IC50)): −2.96
IC50 (human Hv1 D112H; read-out: Mean IC50 @ VSTEP, VSTEP 130 mV, pH 6.5, determined from tail current): 1140 µM

Source: paper PMC5987874 (The Journal of General Physiology, 2018)
